Measured values from different studies.
Protocols differ between the studies behind these lines.
Target: Protein kinase C epsilon type (PRKCE, Homo sapiens, UniProt Q02156)
Sequence (Q02156 1-737, as in one of the studies): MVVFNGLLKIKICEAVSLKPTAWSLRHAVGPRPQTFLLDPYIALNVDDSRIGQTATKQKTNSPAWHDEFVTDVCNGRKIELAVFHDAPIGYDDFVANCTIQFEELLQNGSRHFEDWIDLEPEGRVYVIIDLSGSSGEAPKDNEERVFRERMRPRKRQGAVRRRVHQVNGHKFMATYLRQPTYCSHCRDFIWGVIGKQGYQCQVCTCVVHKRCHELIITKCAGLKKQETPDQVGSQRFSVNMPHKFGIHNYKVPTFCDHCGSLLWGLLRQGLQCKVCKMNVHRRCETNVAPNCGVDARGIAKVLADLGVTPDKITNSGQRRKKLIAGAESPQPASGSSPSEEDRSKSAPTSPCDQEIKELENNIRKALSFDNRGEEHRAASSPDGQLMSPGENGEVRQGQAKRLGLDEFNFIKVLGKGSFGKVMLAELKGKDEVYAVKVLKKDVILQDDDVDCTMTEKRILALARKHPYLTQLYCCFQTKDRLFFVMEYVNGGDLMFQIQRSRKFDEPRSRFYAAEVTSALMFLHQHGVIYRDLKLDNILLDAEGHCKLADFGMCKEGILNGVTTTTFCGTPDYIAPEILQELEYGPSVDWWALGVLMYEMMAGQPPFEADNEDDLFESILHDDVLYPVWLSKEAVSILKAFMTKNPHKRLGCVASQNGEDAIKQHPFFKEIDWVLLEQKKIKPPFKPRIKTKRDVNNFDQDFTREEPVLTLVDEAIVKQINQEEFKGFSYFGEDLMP

COc1ncccc1-c1cnn2ccc(N3CCN(C(=O)OC(C)C)CC3)nc12
remaining binding (binding; competition with immobilised ligand; 1 µM): 76%

CC(C)(C)c1cc(C=C(C#N)C#N)cc(Br)c1O
remaining activity (enzyme activity; inhibitor; 0.5 µM): 108%

Cn1cncc1[C@](O)(COc1ccc(C#N)cc1-c1ccc(OC(F)(F)F)cc1)c1ccc(C#N)cc1
remaining binding (cell-free assay; competition with immobilised ligand; 1 µM): 79%

Cn1cc(-c2cc(F)cc(N3CCn4c(cc5c4CCCC5)C3=O)c2CO)cc(Nc2ccc(N3CCN(C4COC4)CC3)cn2)c1=O
inhibition (enzyme activity; inhibitor; 0.1 µM): -4%

O=c1[nH]c2ccccc2n1C1CCN(Cc2ccc(-c3[nH]c4cc5ncnc5cc4nc3-c3ccccc3)cc2)CC1
remaining signal (cell-free assay; 0.5 µM): 109%

COc1cc(Nc2ncc(F)c(Nc3ccc4c(n3)NC(=O)C(C)(C)O4)n2)cc(OC)c1OC
inhibition (binding; 10 µM): 73%

Cn1cc(-c2cccc(N3CCc4c(sc5c4CC(C)(C)C5)C3=O)c2CO)cc(Nc2ccncn2)c1=O
inhibition (enzyme activity; inhibitor; 1 µM): 1%

C#Cc1n[nH]c2c(-c3cn([C@@H](C)c4ccccn4)c(=O)[nH]c3=O)cc(F)cc12
inhibition (enzyme activity; inhibitor; 0.1 µM): 4.1%
